From ChEMBL document CHEMBL4513216, “Probing the Open Global Health Chemical Diversity Library for Multistage-Active Starting Points for Next-Generation Antimalarials” (ACS Infect Dis, 2020) come the findings set out here.

The nature of the data set: Toxicity liver stage against HepG2, at 10uM. In kind it is cell-based. On the set-up: test concentration 10 uM, cell line HepG2-A16-CD81EGFP. As to conditions: human, HepG2-A16-CD81EGFP cells; read-out: INHIBITION
In outline: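 Uninfected HepG2-A16-CD81EGFP cells, 3 × 10^3 per well, 1536-well, plated on prespotted compound at 10 μM final, parasite-free screening media added to match infected plates; puromycin 10 μM positive, DMSO 0.5% negative; run in parallel with 48 h PbLuc assay at 37 °C, 5% CO2; viability by CellTiter-Glo luminescence, normalized to controls.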
Turning to `Cc1noc(CN2CCOC(CN(C)C)C2)n1` (configuration not stated), the cytotoxicity at 10 µM is -6.61%.

With `O=C(c1cnc(NCc2cccnc2)c(Cl)c1)N1CCCCC1`, the cytotoxicity at 10 µM is 8.89%.

As for `Cc1cc(N2CCN(C(=O)c3cc(Cl)c[nH]3)CC2)nc(C)n1`, the cytotoxicity at 10 µM was -2.43%.

On to `Cc1cc(C)n(CC2CN(CC3CCCC3)CCO2)n1` (configuration not stated), for which the cytotoxicity at 10 µM was -16.4%.

On to `CCCSc1ccccc1NC(=O)N1CCC(N2CCSCC2)CC1`, for which the cytotoxicity at 10 µM was -4.73%.

Take `CCOC(=O)N1CCN(C(=O)c2ccc3ccn(C)c3c2)CC1`: the cytotoxicity at 10 µM is -6.57%.

As to `Cc1cccc(C(C(=O)N2CC(Oc3ccccc3F)C2)N(C)C)c1` (configuration not stated), the cytotoxicity at 10 µM was -0.572%.

Turning to `COc1ccccc1OCCc1cc(C2CCNC2)n[nH]1` (configuration not stated), the cytotoxicity at 10 µM was -17.1%.

For `CO[C@H]1CCN(Cc2ccoc2)C[C@@H]1Cc1ccccc1`, the cytotoxicity at 10 µM is -11.9%.

On to `Cc1cc(CN2CCC3(CC2)CC(Nc2ncccn2)CO3)nn1C` (configuration not stated), for which the cytotoxicity at 10 µM was -1.84%.

As for `CSCCc1ccc(NC(=O)NC(C)Cn2cncn2)cc1` (configuration not stated), the cytotoxicity at 10 µM is 2.56%.

`COc1ccc(Nc2ncccc2C#N)cc1N1CCCC1=O`: the cytotoxicity at 10 µM is 6.86%.

As for `CCN(CC)C(=O)Cn1ccc2cc(NC(C)=O)ccc21`, the cytotoxicity at 10 µM is -10.2%.

Take `O=C(Nc1cccc(CN2CCOC2=O)c1)N1CCCCCC1`: the cytotoxicity at 10 µM turned out to be 18.6%.

Take `c1csc(-c2noc(C3CCCOC3)n2)c1` (configuration not stated): the cytotoxicity at 10 µM stood at 7.39%.

For the molecule `O=C(O)C1CCN(C[C@H]2CC[C@@H](Cc3ccc4c(c3)OCO4)O2)CC1`, the cytotoxicity at 10 µM was -7.48%.

As to `Cc1ccc(CNC(=O)CCN2CCOC(C(F)(F)F)C2)cc1` (configuration not stated), the cytotoxicity at 10 µM amounted to 3.71%.

For `CN(CCC(O)c1ccccc1)Cc1nc(-c2ccccc2)no1` (configuration not stated), the cytotoxicity at 10 µM came out at 7.86%.

As to `CN1CCC(CN(C)C(=O)c2cc(C3CCCN3C)ccn2)CC1` (configuration not stated), the cytotoxicity at 10 µM is -28.3%.

As for `CC1CCN(C)c2ccccc2N1C(=O)c1ccn(C)c(=O)c1` (configuration not stated), the cytotoxicity at 10 µM is 2.36%.

As for `CCN(Cc1csc(CS(C)(=O)=O)n1)c1cccc(CO)c1`, the cytotoxicity at 10 µM was -10%.

For the molecule `CCC(O)CN1CCN(C(=O)c2ccn(C)c(=O)c2)CC1` (configuration not stated), the cytotoxicity at 10 µM was -10%.

Take `CN(C)C(=O)COC[C@]12COC[C@H]1CN(C1CCCC1)C2`: the cytotoxicity at 10 µM is -108%.

Consider `COc1ccccc1C(O)CNC(=O)NCc1cc[nH]n1` (configuration not stated), for which the cytotoxicity at 10 µM was -8.81%.

Take `Cn1cc(CC2CCN(C(=O)NCc3cccc(C(N)=O)c3)C2)cn1` (configuration not stated): the cytotoxicity at 10 µM was -4.25%.

Consider `OCc1csc(N2CCCC(CO)(Cc3cccc(Cl)c3)C2)n1` (configuration not stated), for which the cytotoxicity at 10 µM was 8.87%.

For the molecule `CC(C)Nc1ncnc2c1CCN(C(=O)c1ccc[nH]1)CC2`, the cytotoxicity at 10 µM was -77.6%.

As to `COc1ccnc(N2C[C@@H](NS(=O)(=O)N(C)C)[C@H](C(C)C)C2)n1`, the cytotoxicity at 10 µM was -144%.

`Cn1cccc1C(=O)OCCNC(=O)c1ccccc1`: the cytotoxicity at 10 µM stood at 14.7%.

On to `COc1ncccc1CN1Cc2nccn2CC(CN2CCCC2)C1` (configuration not stated), for which the cytotoxicity at 10 µM is -103%.

For the molecule `O=C(O)c1cc(N2C[C@H](NC(=O)C3CCOCC3)[C@@H](C3CC3)C2)ccn1`, the cytotoxicity at 10 µM was -4.23%.

Regarding `CC1CN(CCC(=O)NCCc2cccnc2)Cc2ccccc2O1` (configuration not stated), the cytotoxicity at 10 µM was -3.34%.

Consider `CCOCCCn1c(NC(=O)c2cnn(C)c2)nc2ccccc21`, for which the cytotoxicity at 10 µM is -12.1%.

Turning to `CN1CCCN(C(=O)c2cnsn2)c2cc(F)ccc21`, the cytotoxicity at 10 µM was -4.03%.

Consider `Cn1ccnc1C1CCN(S(=O)(=O)c2ccc3oc(=O)[nH]c3c2)CC1`, for which the cytotoxicity at 10 µM was 1.93%.

Consider `Cc1nnc(NC(=O)CSCc2cc(=O)n3ccccc3n2)s1`, for which the cytotoxicity at 10 µM worked out at 1.5%.

As for `CCn1ncc2c1CN(C(=O)c1cscn1)CC2COC` (configuration not stated), the cytotoxicity at 10 µM is -79.1%.

Consider `CCNC(=O)N1CCCC(C(=O)c2cccc(OC(C)C)c2)C1` (configuration not stated), for which the cytotoxicity at 10 µM was 8.62%.

Turning to `CN(C)c1nc2c(c(N(C)C)n1)CCN(C(=O)CN1C[C@H]3CC[C@@H]1C3)C2`, the cytotoxicity at 10 µM was 4.45%.

In the case of `CN(CCCc1ccccc1)C(=O)c1cn2c(n1)CNCC2`, the cytotoxicity at 10 µM was -52.4%.

Turning to `COc1ncccc1NC(=O)N1CCC(CNC(C)=O)CC1`, the cytotoxicity at 10 µM came out at 3.61%.

Turning to `O=C(Nc1nc2c(s1)CN(S(=O)(=O)C1CC1)CC2)c1ccccn1`, the cytotoxicity at 10 µM was -5.46%.

As for `CC(NC1CCSCC1)c1ccccc1-n1cccn1` (configuration not stated), the cytotoxicity at 10 µM is -2.24%.

Turning to `O=C(c1ccccc1)N1CCCC2(CCN2Cc2cccc(F)c2)C1` (configuration not stated), the cytotoxicity at 10 µM was -121%.

Take `CN1CCCC1CNC(=O)CCCOc1ccc(F)cc1` (configuration not stated): the cytotoxicity at 10 µM is -7.67%.

On to `CCC(CO)N(Cc1cccc(-n2cccn2)c1)Cc1ccccn1` (configuration not stated), for which the cytotoxicity at 10 µM came out at 6.95%.

As to `Cc1ccc2c(C(=O)N(C)C)cc(-c3cnn(CCO)c3)nc2c1C`, the cytotoxicity at 10 µM was found to be 3.69%.

For `CC(=O)N1CCN(C2CCCCc3ccccc32)CC1` (configuration not stated), the cytotoxicity at 10 µM is -46.3%.

Regarding `CCC(=O)Nc1nnc(CCOc2ccc(OC)cc2)s1`, the cytotoxicity at 10 µM is 6.31%.

Regarding `Cc1cnn(CCCNCc2csc(COc3ccccc3)n2)c1`, the cytotoxicity at 10 µM amounted to 5.34%.

Consider `COC(=O)c1cccc(S(=O)(=O)NCc2cccnc2N(C)C)c1`, for which the cytotoxicity at 10 µM came to 5.68%.

Take `NC(=O)COc1ccc(CN2CCC3(CC2)[C@H](O)C[C@@H]3O)cc1Cl`: the cytotoxicity at 10 µM was 3.76%.

Turning to `Cc1ccc(N2CCCC(N(C)Cc3nc(C)c(C)o3)C2)nn1` (configuration not stated), the cytotoxicity at 10 µM worked out at 3.15%.

As for `NS(=O)(=O)CC1CCCN(C(=O)CCCC2CCCC2)C1` (configuration not stated), the cytotoxicity at 10 µM amounted to 15.8%.

Regarding `Cc1ccc(C(=O)Nc2nnc(CC(C)C)s2)c(-n2cnnn2)c1C`, the cytotoxicity at 10 µM was -147%.

Take `CN(Cc1nnc(C2CC2)n1C)C1CCN(CCc2cccs2)C1` (configuration not stated): the cytotoxicity at 10 µM is -8.71%.

As for `Cc1c(C(=O)N2CCC(N3CCCCC3)CC2)n(C)c2ccc(Cl)cc12`, the cytotoxicity at 10 µM was -63.8%.

For `Cc1cccc(CN2C[C@@H]3CN(C(=O)C4CCOC4)C[C@@H]3C2=O)c1` (some centres not stated), the cytotoxicity at 10 µM is -114%.

As to `CN1CC(C(=O)N2CCN(c3cccc(Cl)c3)C(=O)C2)NC1=O` (configuration not stated), the cytotoxicity at 10 µM was -3.94%.

Regarding `O=S1(=O)[C@@H](c2ccccc2)[C@H](CO)CN1c1ccccc1`, the cytotoxicity at 10 µM is -5.41%.

As for `Cc1c(NC(C)C(C)C)cccc1C(=O)NCc1ccnn1C` (configuration not stated), the cytotoxicity at 10 µM turned out to be 57.6%.

On to `O=S1(=O)CCC(CNc2cc(-c3ccccc3)nc3ccnn23)C1` (configuration not stated), for which the cytotoxicity at 10 µM amounted to 61.2%.

Regarding `O=C(NC1CC1)[C@H]1C[C@H]2OCC[C@H]2N(Cc2ccc(F)cc2)C1`, the cytotoxicity at 10 µM came to 3.62%.

As for `COc1ccc(Cc2nc3c([nH]2)CC(C)(C)CNC3=O)c(OC)c1`, the cytotoxicity at 10 µM is -1.02%.

Consider `COc1ccc(CC(=O)NCCn2nc3ccccn3c2=O)cc1`, for which the cytotoxicity at 10 µM was -8.61%.

On to `Fc1cccc(CN2CCN(Cc3cscn3)CC2)c1`, for which the cytotoxicity at 10 µM was -0.612%.

Take `CSc1ccc(C2SCC(=O)Nc3c2c(=O)[nH]n3C2CCOCC2)cc1` (configuration not stated): the cytotoxicity at 10 µM is -14.9%.

In the case of `Cc1nccn1-c1cccc(C2CCCN2S(=O)(=O)c2cn(C)cn2)n1` (configuration not stated), the cytotoxicity at 10 µM is 7.99%.

Take `Cc1cc(CNC(=O)N2CCc3ccccc3C2CO)c(C)o1` (configuration not stated): the cytotoxicity at 10 µM is 7.44%.

In the case of `CCn1cnnc1C1CCN(C(=O)c2ccoc2C)CC1`, the cytotoxicity at 10 µM is -8.04%.

Turning to `CC(=O)N[C@@H]1Cc2ccccc2[C@H]1Nc1ccncn1`, the cytotoxicity at 10 µM is -43.6%.

With `CCS(=O)(=O)CCSc1cccc(C#N)c1`, the cytotoxicity at 10 µM is -3.24%.

`CCS(=O)(=O)N1CCC[C@]2(C(=O)N(C)C)CN(c3ncccn3)C[C@@H]2C1`: the cytotoxicity at 10 µM was -3.26%.

For `CCc1nnsc1C(=O)N1CCOC(c2nc(C(C)C)n[nH]2)C1` (configuration not stated), the cytotoxicity at 10 µM came to 1.23%.

For the molecule `O=C(Nc1nc2c(s1)CN(S(=O)(=O)C1CC1)CC2)Nc1ccccc1F`, the cytotoxicity at 10 µM is -1.34%.

Regarding `Cc1ccccc1CN1CCCN(C2CCOC2=O)CC1` (configuration not stated), the cytotoxicity at 10 µM was -3.09%.

With `CC1(C2CCN(CC(N)=O)CC2)CN(Cc2ccccc2)C(=O)O1` (configuration not stated), the cytotoxicity at 10 µM is -23.4%.

With `COCc1ncc(CN(CCN(C)C)Cc2ccc(C)s2)cn1`, the cytotoxicity at 10 µM was -57.1%.

Consider `Cc1noc(C)c1CN1CCN(C(C)c2nc(C3CC3)no2)CC1` (configuration not stated), for which the cytotoxicity at 10 µM is -16.5%.

With `CS(=O)(=O)c1nccn1Cc1ccc(Cl)cc1`, the cytotoxicity at 10 µM is -10.4%.

In the case of `CC(C)CCNC(=O)c1c(-n2cnnn2)sc2c1CCCC2`, the cytotoxicity at 10 µM stood at 8.79%.

As for `CC(C(=O)NC1(C#N)CCCCC1)N1CCc2c(ncn2C2CC2)C1` (configuration not stated), the cytotoxicity at 10 µM was determined as 7.66%.

Take `Cc1cccc(C(=O)Nc2cccc3c2CCCC3)n1`: the cytotoxicity at 10 µM was -2.35%.

Regarding `CN(Cc1noc2c1CCCC2)C(=O)C1CCOc2ccccc2C1` (configuration not stated), the cytotoxicity at 10 µM is -7.11%.

In the case of `Cc1cc(C)n(C2CCN(C(=O)CN3C(=O)CSc4ccccc43)C2)n1` (configuration not stated), the cytotoxicity at 10 µM was -15.3%.

For `CC(C)c1nnc(NC(=O)CCC(=O)NCC2CCCO2)s1` (configuration not stated), the cytotoxicity at 10 µM is -9.58%.

In the case of `O=C(CS(=O)(=O)c1ccccn1)NC1CCCc2ccccc21` (configuration not stated), the cytotoxicity at 10 µM was -4.04%.

With `Cc1cnn(C2CN(c3ncnc4[nH]ccc34)C2)c1`, the cytotoxicity at 10 µM was found to be 8%.

As to `Cc1cccc(CNC(Cn2cncn2)c2ccccc2)c1C` (configuration not stated), the cytotoxicity at 10 µM is -5.23%.

Turning to `Cc1cc(-n2c(C)cn(CN(C)CC3CC3)c2=O)no1`, the cytotoxicity at 10 µM was -2.95%.

On to `O=C(CC1CCN(c2ncnc3ccccc23)CC1)N1CCCC1`, for which the cytotoxicity at 10 µM was found to be 35.1%.

For the molecule `CCn1[nH]c(C)c2c(C(F)(F)F)cc(=O)nc1-2`, the cytotoxicity at 10 µM was -1.26%.

Consider `COc1ccc(OCc2nc(C(=O)N3CCCNC(=O)C3)co2)cc1`, for which the cytotoxicity at 10 µM was -45.1%.

As for `COc1cccc(COCC(=O)NC(C)c2nnc3n2CCC3)c1` (configuration not stated), the cytotoxicity at 10 µM is -3.36%.

Turning to `c1ccc2oc(CCCN3CCCC(Cn4cncn4)C3)nc2c1` (configuration not stated), the cytotoxicity at 10 µM was -27.8%.

Turning to `c1cc(CN2CCC(Cc3noc(C4CC4)n3)CC2)c2c(c1)OCO2`, the cytotoxicity at 10 µM amounted to 7.69%.

`CC(=O)NC1CCN(c2cc(C3CCNCC3)ccn2)CC1`: the cytotoxicity at 10 µM turned out to be 2.93%.
